Data set [1] deals with Homo sapiens. In words: Toxicity in healthy human assessed as occurrence of adverse event at 40 mg, po administered daily for 3 days as two 20-mg immediate-release tablets during 10 hrs overnight fasting state. The settings on record: in vivo. In kind it is organism-based. Summed up: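 3-day daily oral tablet dosing in healthy Caucasian men (8 active, 4 placebo per dose). Adverse events were collected by open questioning and spontaneous report. Severity was graded mild (daily activities unaffected), moderate (some interference) or severe (activities not completed).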

Data set [2] deals with Homo sapiens. In words: Toxicity in healthy human assessed as occurrence of clinically relevant changes in vital signs at 80 mg, po administered daily for 3 days as four 20-mg immediate-release tablets during 10 hrs overnight fasting state. The settings on record: in vivo. In kind it is organism-based. An outline of the steps:
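Healthy Caucasian men received single ascending doses (10–40 mg solution, 80 mg tablets) or 3-day daily tablet courses, all fasting, with randomized placebo controls. Supine blood pressure, heart rate and resting 12-lead ECG were recorded before and after dosing.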

The subject of data set [3] is Homo sapiens. Kind of data set: Toxicity in healthy human assessed as increase in glutamate dehydrogenase level at 80 mg, po administered daily for 3 days as four 20-mg immediate-release tablets during 10 hrs overnight fasting state measured after 24 hrs last post treatment. In kind it is organism-based. The settings on record: in vivo.
A short description of data set [4]: Mean residence time in healthy human at 30 mg, po administered as single ascending doses as solution during 10 hrs overnight fasting state. Particulars: in vivo. In kind it is ADME, organism-based. Summed up:
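Healthy Caucasian male volunteers, single oral dose with 240 ml water after a 10-h overnight fast. Heparinised venous blood was drawn predose and at 0.25–14 h. Plasma was stored frozen. Parent drug and metabolites M1–M3 were measured by LC/MS-MS (MRM, deuterated internal standard). Noncompartmental analysis gave Cmax observed, t1/2 = 0.693/kel (terminal regression) and MRT = AUMC/AUC. Values are geometric means.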

A short description of data set [5]: Apparent volume of distribution with respect to the bioavailability in healthy human at 30 mg, po administered as single ascending doses as solution during 10 hrs overnight fasting state. In kind it is ADME, organism-based. Particulars: in vivo, read-out: Vc/F. An outline of the steps: (§1)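 Single ascending oral doses in healthy Caucasian men, given fasted (10-h overnight) with 240 ml water: 10, 20, 30 or 40 mg as oral solution, or 80 mg as IR tablets. Parent plasma levels by LC/MS-MS over 0.25–14 h. Noncompartmental analysis: kel by terminal-phase least-squares regression, AUC extrapolated to infinity, CL/F = dose/AUC, V/F = CL/F÷kel.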

Data set [6] is described as follows: AUC in healthy human plasma at 40 mg, po administered as single ascending doses as solution during 10 hrs overnight fasting state. In kind it is ADME, organism-based. Set-up: time < 10 hr, dose 40 mg, route oral. Summed up:
as §1

The subject of a further data set is Plasmodium falciparum. Kind of data set: Antimalarial activity against Plasmodium falciparum TM90-C2A in human plasma assessed as inhibition of hypoxanthine uptake by intraerythrocytic malaria parasites by hypoxanthine incorporation assay. In kind it is functional, organism-based. Summed up:
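K1 or TM90-C2A parasites were sorbitol-synchronized and cultured in RPMI 1640. Drug was diluted in drug-free human serum (0.04–40 ng/ml) or subject plasma was diluted twofold (8–8,192). Parasites were added at 2% hematocrit, 1% parasitemia (>95% rings), and [3H]hypoxanthine uptake was measured over 48 h. IC50 or ID50 came from concentration or dilution-response curves. Equivalent concentration = ID50 × IC50.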

Data set [7] in a line: Tmax in healthy human plasma at 80 mg, po administered as four 20 mg immediate release tablets daily for 3 days during 10 hrs overnight fasting state measured after 1 day. In kind it is ADME, organism-based. Summed up: (§2)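 Healthy Caucasian men (8 active, 4 placebo per dose) dosed with tablets daily for 3 days after 10-h fast. Lithium-heparin plasma sampled predose and 0.25–14 h after day-1 and day-3 doses, stored frozen. Parent and M1–M3 quantified by LC/MS-MS in positive-ion MRM. Tmax taken directly from observed individual data.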

The nature of data set [8]: Tmax in healthy human plasma at 80 mg, po administered as four 20 mg immediate release tablets daily for 3 days during 10 hrs overnight fasting state measured after 3 day. In kind it is ADME, organism-based. An outline of the steps: as §2
Data set [9] is described as follows: Apparent volume of distribution with respect to the bioavailability in healthy human at 80 mg, po administered as four 20 mg immediate release tablets daily for 3 days during 10 hrs overnight fasting state measured after 3 day. In kind it is ADME, organism-based. Particulars: in vivo, read-out: Vc/F. An outline of the steps: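 Healthy Caucasian males took 40 mg (2×20-mg IR tablets) or 80 mg (4 tablets) orally daily for 3 days after a 10-h fast. Plasma parent drug was measured by LC/MS-MS from predose to 14 h after the first and third doses. Noncompartmental analysis: AUC by log-linear trapezoid extrapolated via kel, CL/F = dose/AUC, V/F = CL/F÷kel, geometric means.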

SMILES strings stand for the structures. Values after ≈ are worked out from the molar mass of the structure shown.

The MRT is the average time that molecules of a dose stay in the body. The AUC is the area under the concentration-time curve, a measure of exposure. Read a low AUC as low exposure. Usually IC50 stands for the midpoint of a concentration-inhibition curve. What is called Tmax is the time from dosing to the highest level. On to `C[C@H]1[C@H](N2CCS(=O)(=O)CC2)O[C@@H]2O[C@@]3(C)CC[C@H]4[C@H](C)CC[C@@H]1[C@@]24OO3` [ARTEMIFONE], for which the Activity entry with Homo sapiens [1], in the data set on Homo sapiens [2] and in the data set on Homo sapiens [3] was “Non-toxic” in each case. Moreover, the MRT in data set [4] was found to be 2.29 h. Also, the results for the Vd/F in data set [5] and in data set [9] were 26.6 L/kg and 13.7 L/kg, respectively. In data set [6], this molecule gave an AUC at 10 h of 118 ng·h/mL. In the data set with Plasmodium falciparum, the IC50 stood at 0.64 ng/mL (≈ 1.59 nM). The Tmax in data set [7] and in data set [8] was 1.5 h in each case.

These data come from ChEMBL document CHEMBL1671864, “First assessment in humans of the safety, tolerability, pharmacokinetics, and ex vivo pharmacodynamic antimalarial activity of the new artemisinin derivative artemisone” (Antimicrob Agents Chemother, 2008).
